Data published in ChEMBL document CHEMBL1125540, “Antiviral and antitumor structure-activity relationship studies on tetracyclic eudistomines” (1992).
Converted amounts (≈) assume the structure as drawn.

Experiments:
Assay type in all cases: functional
HeLa [1] = assay: Evaluation for antiviral activity against Coxsackie virus B4 in HeLa cell cultures (Concentration required to reduce virus-induced cytopathogenicity by 50%); conditions: Homo sapiens
Outline: (§1)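 HeLa cultures were infected with respiratory syncytial, vesicular stomatitis, Coxsackie B4 or polio-1 virus. The antiviral end-point is 50% reduction of virus-induced cytopathogenicity. Cytotoxicity is the minimum concentration producing microscopically detectable alteration of normal cell morphology.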

[2] = Evaluation for antiviral activity against herpes simplex virus-2(Lyons) in primary rabbit kidney cell cultures(PRK) (Concentration required to reduce virus-induced cytopathogenicity by 50%); conditions: Oryctolagus cuniculus
MOLT-4F = assay: Inhibitory effect on the proliferation of human T-lymphoblast cells (Molt-4F); conditions: read-out: ID50 (the source's name)
Outline: (§2)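 Proliferation assay in murine leukemia L1210, human T-lymphoblast Molt-4F and human T-lymphocyte MT-4 cells. ID50 is the dose inhibiting tumor cell proliferation by 50%, expressed in μg/mL.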

[3] = Evaluation for antiviral activity against herpes simplex virus-1(TK-) (B2006) in primary rabbit kidney cell cultures(PRK) (Concentration required to reduce virus-induced cytopathogenicity by 50%); conditions: Oryctolagus cuniculus
Vero [4] = assay: Evaluation for antiviral activity against forest virus in Vero cell cultures (Concentration required to reduce virus-induced cytopathogenicity by 50%); conditions: Chlorocebus sabaeus
Outline: (§3)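 Vero cultures were infected with parainfluenza-3, reovirus-1, Sindbis, Coxsackie B4 or Semliki forest virus. Values are concentrations giving 50% reduction of virus-induced cytopathogenicity, or a microscopically detectable alteration of normal cell morphology for cytotoxicity. Each is the average of two separate experiments.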

Influenza A virus = assay: Concentration required to reduce influenza virus A (ishikawa) induced cytopathogenicity by 50%
Outline: (§4)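 Influenza A and B virus replication in MDCK cultures. Antiviral value is the concentration giving 50% reduction of virus-induced cytopathogenicity. Cytotoxicity is the concentration causing a microscopically detectable change in normal cell morphology.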

[5] = Evaluation in PRK cell cultures for cytotoxicity that is to cause microscopically detectable alteration of normal cell morphology; conditions: Oryctolagus cuniculus
[6] = Evaluation for antiviral activity against herpes simplex virus-2(G) in primary rabbit kidney cell cultures(PRK) (Concentration required to reduce virus-induced cytopathogenicity by 50%); conditions: Oryctolagus cuniculus
Vero [7] = assay: Evaluation for antiviral activity against parainfluenza-3 virus in Vero cell cultures (Concentration required to reduce virus-induced cytopathogenicity by 50%); conditions: Chlorocebus sabaeus; outline: as §3
MT4 = assay: Inhibitory effect on the proliferation of human T-lymphocyte (MT-4); conditions: read-out: ID50 (the source's name); outline: as §2
MDCK = assay: Compound was evaluated in MDCK cell cultures for cytotoxicity that is to cause microscopically detectable alteration of normal cell morphology; conditions: Canis lupus familiaris; outline: as §4
[8] = Evaluation for antiviral activity against herpes simplex virus-2(196) in primary rabbit kidney cell cultures(PRK) (Concentration required to reduce virus-induced cytopathogenicity by 50%); conditions: Oryctolagus cuniculus
Vero [9] = assay: Evaluation for antiviral activity against reo virus-1 in Vero cell cultures (Concentration required to reduce virus-induced cytopathogenicity by 50%); conditions: Chlorocebus sabaeus; outline: as §3
[10] = Evaluation for antiviral activity against vaccinia virus in primary rabbit kidney cell cultures(PRK) (Concentration required to reduce virus-induced cytopathogenicity by 50%); conditions: Oryctolagus cuniculus
[11] = Evaluation for antiviral activity against herpes simplex virus-1 (McIntyre) in primary rabbit kidney cell cultures(PRK) (Concentration required to reduce virus-induced cytopathogenicity by 50%); conditions: Oryctolagus cuniculus
[12] = Evaluated for antiviral activity against herpes simplex virus-1(KOS) in primary rabbit kidney cell cultures(PRK) (Concentration required to reduce virus-induced cytopathogenicity by 50%); conditions: Oryctolagus cuniculus
Vero [13] = assay: Evaluation for antiviral activity against Coxsackie virus B4 in Vero cell cultures (Concentration required to reduce virus-induced cytopathogenicity by 50%); conditions: Chlorocebus sabaeus; outline: as §3
HeLa [14] = assay: Evaluation in HeLa cell cultures for cytotoxicity that is to cause microscopically detectable alteration of normal cell morphology; conditions: Homo sapiens; outline: as §1
HeLa [15] = assay: Evaluation for antiviral activity against polio virus-1 in HeLa cell cultures (Concentration required to reduce virus-induced cytopathogenicity by 50%); conditions: Homo sapiens; outline: as §1
Vero [16] = assay: Evaluation in Vero cell cultures for cytotoxicity that is to cause microscopically detectable alteration of normal cell morphology; conditions: Chlorocebus sabaeus; outline: as §3
Vero [17] = assay: Evaluation for antiviral activity against Sindbis virus in Vero cell cultures (Concentration required to reduce virus-induced cytopathogenicity by 50%); conditions: Chlorocebus sabaeus; outline: as §3
[18] = Evaluation for antiviral activity against vesicular stomatitis virus in primary rabbit kidney cell cultures(PRK) (Concentration required to reduce virus-induced cytopathogenicity by 50%); conditions: Oryctolagus cuniculus
HeLa [19] = assay: Compound was evaluated for antiviral activity against respiratory syncitial virus (long) in HeLa cell cultures (Concentration required to reduce virus-induced cytopathogenicity by 50%); conditions: Homo sapiens; outline: as §1
L1210 = assay: Inhibitory effect on the proliferation of murine leukemia cells (L1210); conditions: Mus musculus, read-out: ID50 (the source's name); outline: as §2
[20] = Evaluation for antiviral activity against herpes simplex virus-1(F) in primary rabbit kidney cell cultures(PRK) (Concentration required to reduce virus-induced cytopathogenicity by 50%); conditions: Oryctolagus cuniculus
HeLa [21] = assay: Evaluation for antiviral activity against vesicular stomatitis virus in HeLa cell cultures (Concentration required to reduce virus-induced cytopathogenicity by 50%); conditions: Homo sapiens; outline: as §1
Influenza B virus = assay: Concentration required to reduce influenza virus B (singapore) induced cytopathogenicity by 50%; outline: as §4

N[C@H]1CSCON2CCc3c([nH]c4ccccc34)[C@H]12
MIC (HeLa [1]): > 1 µg/mL | MIC [2]: 2 µg/mL (≈ 7.26 µM) | IC50 (MOLT-4F): 0.6 µg/mL (≈ 2.18 µM) | MIC [3]: > 4 µg/mL | MIC (Vero [4]): > 4 µg/mL | MIC (Influenza A virus): > 1.6 µg/mL | MCC [5]: 10 µg/mL | MIC [6]: > 4 µg/mL | MIC (Vero [7]): > 4 µg/mL | IC50 (MT4): 0.77 µg/mL (≈ 2.8 µM) | MCC (MDCK): 8 µg/mL | MIC [8]: 2 µg/mL (≈ 7.26 µM) | MIC (Vero [9]): > 4 µg/mL | MIC [10]: > 4 µg/mL | MIC [11]: > 4 µg/mL | MIC [12]: > 4 µg/mL | MIC (Vero [13]): > 4 µg/mL | MCC (HeLa [14]): > 4 µg/mL | MIC (HeLa [15]): > 1 µg/mL | MCC (Vero [16]): > 10 µg/mL | MIC (Vero [17]): > 4 µg/mL | MIC [18]: > 4 µg/mL | MIC (HeLa [19]): > 1.6 µg/mL | IC50 (L1210): 1.4 µg/mL (≈ 5.08 µM) | MIC [20]: 2 µg/mL (≈ 7.26 µM) | MIC (HeLa [21]): > 1 µg/mL | MIC (Influenza B virus): > 1.6 µg/mL

N[C@@H]1CSCON2CCc3c([nH]c4ccccc34)[C@H]12
MIC (HeLa [1]): 0.7 µg/mL (≈ 2.54 µM) | MIC [2]: 0.07 µg/mL (≈ 0.254 µM) | IC50 (MOLT-4F): 0.12 µg/mL (≈ 0.436 µM) | MIC [3]: 0.7 µg/mL (≈ 2.54 µM) | MIC (Vero [4]): 0.2 µg/mL (≈ 0.726 µM) | MIC (Influenza A virus): 0.8 µg/mL (≈ 2.91 µM) | MCC [5]: > 10 µg/mL | MIC [6]: 0.2 µg/mL (≈ 0.726 µM) | MIC (Vero [7]): 0.2 µg/mL (≈ 0.726 µM) | IC50 (MT4): 0.075 µg/mL (≈ 0.272 µM) | MCC (MDCK): 8 µg/mL | MIC [8]: 0.2 µg/mL (≈ 0.726 µM) | MIC (Vero [9]): 0.4 µg/mL (≈ 1.45 µM) | MIC [10]: 0.1 µg/mL (≈ 0.363 µM) | MIC [11]: 0.2 µg/mL (≈ 0.726 µM) | MIC [12]: 0.7 µg/mL (≈ 2.54 µM) | MIC (Vero [13]): 0.4 µg/mL (≈ 1.45 µM) | MCC (HeLa [14]): > 4 µg/mL | MIC (HeLa [15]): 0.7 µg/mL (≈ 2.54 µM) | MCC (Vero [16]): > 4 µg/mL | MIC (Vero [17]): 0.2 µg/mL (≈ 0.726 µM) | MIC [18]: 0.2 µg/mL (≈ 0.726 µM) | MIC (HeLa [19]): 0.8 µg/mL (≈ 2.91 µM) | IC50 (L1210): 0.11 µg/mL (≈ 0.399 µM) | MIC [20]: 0.07 µg/mL (≈ 0.254 µM) | MIC (HeLa [21]): 0.2 µg/mL (≈ 0.726 µM) | MIC (Influenza B virus): 0.8 µg/mL (≈ 2.91 µM)
